Measured values taken from ChEMBL document CHEMBL2384926, “Asperterrestide A, a cytotoxic cyclic tetrapeptide from the marine-derived fungus Aspergillus terreus SCSGAF0162” (J Nat Prod, 2013).

Tests used:
[1] = test system: Influenza A virus; assay: Antiviral activity against Influenza A virus (A/WSN/1933(H1N1)) infected in dog MDCK cells after 3 days by CPE assay; format: functional, organism-based; conditions: 72 h
Summary of the method: (§1)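 Cytopathic effect (CPE) assay measuring inhibition of virus replication in MDCK cells. Strains were A/WSN/33 (H1N1, M2-resistant) and A/Hong Kong/8/68 (H3N2, M2-sensitive). Ribavirin served as the positive control. Values reported as IC50.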

[2] = test system: MOLT-4; assay: Cytotoxicity against human MOLT4 cells by MTT assay; format: functional, cell-based
Summary of the method: (§2)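 MTT assay on the human tumour lines U937 (leukemic monocyte lymphoma), K562 (erythroid leukemia), BGC-823 (gastric carcinoma), MOLT-4 (acute lymphoblastic leukemia), MCF-7 (breast adenocarcinoma) and A549 (lung carcinoma). Taxol served as the positive control. Values reported as IC50.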

[3] = test system: Influenza A virus; assay: Antiviral activity against Influenza A virus A/Hong Kong/8/68(H3N2) infected in dog MDCK cells after 3 days by CPE assay; format: functional, organism-based; conditions: 72 h; summary of the method: as §1
[4] = test system: U-937; assay: Cytotoxicity against human U937 cells by MTT assay; format: functional, cell-based; summary of the method: as §2
[5] = test system: BGC-823; assay: Cytotoxicity against human BGC823 cells by MTT assay; format: functional, cell-based; summary of the method: as §2
[6] = test system: K562; assay: Cytotoxicity against human K562 cells by MTT assay; format: functional, cell-based; summary of the method: as §2

**Q.** What does the source list for `CC[C@@H](C)[C@H]1NC(=O)[C@@H](C)NC(=O)c2ccccc2NC(=O)[C@@H]([C@@H](O)c2ccccc2)N(C)C1=O`?
**A.** IC50 [1]: 15 µM; IC50 [2]: 6.2 µM; IC50 [3]: 8.1 µM; IC50 [4]: 6.4 µM

**Q.** With `CC(=O)O[C@H]1C(=O)[C@@]2(C)[C@H]([C@H](OC(=O)c3ccccc3)[C@]3(O)C[C@H](OC(=O)[C@H](O)[C@@H](NC(=O)c4ccccc4)c4ccccc4)C(C)=C1C3(C)C)[C@]1(OC(C)=O)CO[C@@H]1C[C@@H]2O` [PACLITAXEL] as the compound, how does the IC50 [2] read?
**A.** 0.0018 µM

**Q.** What about the IC50 [5] of the same compound?
**A.** 0.0035 µM

**Q.** What about the IC50 [4] of the same compound?
**A.** 0.0019 µM

**Q.** What about the IC50 [6] of the same compound?
**A.** 0.0049 µM

**Q.** How did the IC50 [1] turn out when `NC(=O)c1ncn([C@@H]2O[C@H](CO)[C@@H](O)[C@H]2O)n1` [RIBAVIRIN] was run?
**A.** 20.2 µM

**Q.** What about the IC50 [3] of the same compound?
**A.** 0.41 µM
